Test results published in ChEMBL document CHEMBL2311329, “Synthesis and biological evaluation of a folate-targeted rhaponticin conjugate” (Bioorg Med Chem, 2013).
The source made the active and inactive calls. No cut-off for these calls is given here.

How the values were obtained:
M109 = test: In vivo antitumor activity against FR-positive mouse M109 cells implanted in Balb/c mouse assessed as decrease in tumor volume at 2 umol/kg, iv treated 33 days after implantation for TIW 3 week schedule; format: functional, organism-based
Mus musculus = test: Toxicity in FR-positive human KB cells implanted Balb/c mouse assessed as gross toxicity at 2 umol/kg, iv TIW 2 week schedule; format: organism-based; conditions: in vivo, 336 h
Summary of the method: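 Female Balb/c mice, 6–7 weeks old, on folate-free diet. 1 × 10^6 KB cells injected into the dorsal subcutis. Dosing began at tumor volumes of 50–110 mm³: 2 µmol/kg iv, three times a week for 2 weeks, alone or with 40-fold excess FA; PBS for controls. Caliper volumes (0.5 × L × W²) every 2–3 days; body weight followed. n = 5 per cohort.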

[1] = Half life in human serum at 37 degC; format: ADME, cell-free
Summary of the method: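 Compound added to human serum at a final 200 µM and held at 37 °C in a water bath for up to 24 h. Samples taken at 1–3, 5, 8, 12, 18 and 24 h (n = 3). Compound recovered by solid-phase extraction after adding 6 M guanidine (pH 7.4), then measured by HPLC as % recovery.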

KB = test: Antitumor activity against FR-positive human KB cells assessed as decrease in cell viability measured after 48 hrs by MTT proliferation assay; format: functional, cell-based
Summary of the method: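 Cells kept in folate-free RPMI with 10% heat-inactivated FCS. Seeded at 1.0 × 10^4 cells/well and left to adhere overnight. Medium then replaced with drug at 0.1–500 nM, with or without 0.01 mM FA competitor, for 48 h at 37 °C. MTT added for 3 h, formazan dissolved in DMSO, A570 read against a no-MTT baseline. Viability given as % of control; 5 repeats.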

| half-life [1] [h] | IC50 (KB) [nM] | SMILES | inhibition (M109) | Activity (Mus musculus) | inhibition (KB) |
| --- | --- | --- | --- | --- | --- |
| 3.5 | 34 | COc1ccc(/C=C/c2cc(O)cc(O[C@@H]3O[C@H](CO)[C@@H](O)[C@H](O)[C@H]3O)c2)cc1O [RHAPONTIN] | Active | Toxic |  |
|  |  | COc1ccc(/C=C/c2cc(O)cc(O[C@@H]3O[C@H](CNC(=O)OCCSSc4ccccn4)[C@@H](O)[C@H](O)[C@H]3O)c2)cc1O |  |  | Active |
|  |  | COc1ccc(/C=C/c2cc(O)cc(O[C@@H]3O[C@H](CN)[C@@H](O)[C@H](O)[C@H]3O)c2)cc1O |  |  | Active |
